Data: ChEMBL document CHEMBL3400077 (Bioorg Med Chem Lett, 2015)
Active and inactive are the calls of the source. No cut-off for these calls is given here.

Tests used:
Monoglyceride lipase [1] = biological target: T1, Monoglyceride lipase (Homo sapiens, UniProt Q99685); assay: Inhibition of human recombinant MAGL using 2-arachidonoylglycerol substrate assessed as arachidonic acid by HPLC analysis
T1 sequence (Q99685 whole entry): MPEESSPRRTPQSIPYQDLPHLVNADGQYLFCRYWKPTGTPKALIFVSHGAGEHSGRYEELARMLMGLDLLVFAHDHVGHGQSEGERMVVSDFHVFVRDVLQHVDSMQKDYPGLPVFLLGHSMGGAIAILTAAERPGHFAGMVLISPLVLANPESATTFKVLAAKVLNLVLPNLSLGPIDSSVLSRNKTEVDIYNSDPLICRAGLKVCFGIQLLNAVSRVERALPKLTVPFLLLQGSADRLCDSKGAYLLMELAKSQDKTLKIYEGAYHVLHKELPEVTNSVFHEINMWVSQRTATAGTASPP

[2] = biological target: T2, Fatty-acid amide hydrolase 1 (Homo sapiens) (UniProt O00519); assay: Inhibition of human FAAH using [ethanolamine 1-3H] substrate assessed as radioactivity at 10 uM by liquid scintillation counting analysis
T2 sequence (whole entry): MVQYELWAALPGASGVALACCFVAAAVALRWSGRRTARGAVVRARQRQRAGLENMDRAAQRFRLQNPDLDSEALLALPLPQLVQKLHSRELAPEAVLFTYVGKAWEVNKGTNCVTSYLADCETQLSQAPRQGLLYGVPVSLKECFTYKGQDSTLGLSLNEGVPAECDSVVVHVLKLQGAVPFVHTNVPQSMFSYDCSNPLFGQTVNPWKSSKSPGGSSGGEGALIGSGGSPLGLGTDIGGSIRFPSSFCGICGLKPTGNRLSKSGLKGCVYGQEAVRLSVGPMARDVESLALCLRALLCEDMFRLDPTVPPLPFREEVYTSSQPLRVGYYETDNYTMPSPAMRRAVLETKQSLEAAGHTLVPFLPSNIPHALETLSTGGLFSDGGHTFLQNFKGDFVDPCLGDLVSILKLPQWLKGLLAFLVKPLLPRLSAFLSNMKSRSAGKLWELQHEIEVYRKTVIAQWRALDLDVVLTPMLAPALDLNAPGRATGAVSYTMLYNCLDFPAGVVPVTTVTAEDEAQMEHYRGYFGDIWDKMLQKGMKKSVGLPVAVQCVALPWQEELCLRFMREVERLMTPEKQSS
In short: (§1)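 Human recombinant enzyme screened at a single test concentration; percent inhibition is the mean of two independent experiments, each run in duplicate.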

[3] = biological target: T3, Monoglyceride lipase (Homo sapiens) (UniProt Q99685); assay: Inhibition of human recombinant MAGL using 2-arachidonoylglycerol substrate assessed as arachidonic acid at 10 uM by HPLC analysis; in short: as §1
T3 sequence (whole entry): T1 sequence (Q99685 whole entry)

Histamine H1 receptor = Histamine H1 receptor (Cavia porcellus, UniProt P31389); assay: Antagonist activity at histamine H1 receptor in guinea pig jejunum assessed as reduction in histamine-induced contractions; details: read-out: pA2 (converted)
[4] = biological target: T4, Monoacylglycerol lipase ABHD6 (Homo sapiens, UniProt Q9BV23); assay: Inhibition of human ABHD6 containing pCMV6-AC-hABHD6 transfected into HEK293 cells; assay type: cell-based
T4 sequence (Q9BV23 whole entry): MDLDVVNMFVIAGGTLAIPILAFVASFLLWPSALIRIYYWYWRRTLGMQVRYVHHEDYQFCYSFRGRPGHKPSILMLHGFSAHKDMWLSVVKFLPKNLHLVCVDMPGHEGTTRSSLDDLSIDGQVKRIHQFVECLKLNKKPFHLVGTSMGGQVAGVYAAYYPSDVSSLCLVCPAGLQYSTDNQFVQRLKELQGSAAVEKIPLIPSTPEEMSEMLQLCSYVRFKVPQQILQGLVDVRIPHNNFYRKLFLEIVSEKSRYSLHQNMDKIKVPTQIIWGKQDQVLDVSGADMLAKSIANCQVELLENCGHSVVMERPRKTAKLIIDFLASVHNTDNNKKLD

[5] = biological target: T5, Fatty-acid amide hydrolase 1 (Homo sapiens, UniProt O00519); assay: Inhibition of human FAAH using [ethanolamine 1-3H] substrate assessed as radioactivity by liquid scintillation counting analysis
T5 sequence (O00519 whole entry): T2 sequence (whole entry)

[6] = biological target: T6, Lysophosphatidylserine lipase ABHD12 (Homo sapiens) (UniProt Q8N2K0); assay: Inhibition of human ABHD12 containing pCMV6-XL4-hABHD12 transfected into HEK293 cells at 10 uM; assay type: cell-based
T6 sequence (whole entry): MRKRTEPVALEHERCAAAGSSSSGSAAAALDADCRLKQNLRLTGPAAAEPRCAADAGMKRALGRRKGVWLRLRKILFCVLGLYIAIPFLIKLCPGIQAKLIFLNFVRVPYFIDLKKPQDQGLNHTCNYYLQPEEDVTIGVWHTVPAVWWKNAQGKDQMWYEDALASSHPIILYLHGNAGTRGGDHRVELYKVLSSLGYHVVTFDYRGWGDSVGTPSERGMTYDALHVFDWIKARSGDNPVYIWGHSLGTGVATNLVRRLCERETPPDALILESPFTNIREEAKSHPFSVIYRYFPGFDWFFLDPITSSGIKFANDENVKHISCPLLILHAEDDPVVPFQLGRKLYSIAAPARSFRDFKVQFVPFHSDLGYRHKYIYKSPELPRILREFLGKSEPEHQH

[7] = biological target: Cannabinoid receptor 2 (Homo sapiens) (UniProt P34972); assay: Agonist activity at human cannabinoid CB2 receptor introduced into CHO cells assessed as [35S]GTPgammaS binding relative to control; assay type: functional, cell-based
In short: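 [35S]GTPγS binding in membranes from CHO cells expressing hCB2R, test compound alone. Read-out is % of basal binding, mean (range), n = 2.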

Monoglyceride lipase [8] = biological target: T1, Monoglyceride lipase; assay: Reversible inhibition of human recombinant MAGL using 2-arachidonoylglycerol substrate assessed as arachidonic acid after 10 mins by HPLC analysis
[9] = biological target: Cannabinoid receptor 1 (Rattus norvegicus) (UniProt P20272); assay: Antagonist activity at rat cerebellar membrane cannabinoid CB1 receptor assessed as HU210-evoked [35S]GTPgammaS binding response relative to control; assay type: functional; parameters: scale not given: the % may be the effect or the level left
In short: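 [35S]GTPγS binding in rat cerebellar membranes, test compound co-incubated with HU210 agonist. Expressed as % of the HU210-evoked response, mean (range), n = 2.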

[10] = biological target: Cannabinoid receptor 1 (Rattus norvegicus) (UniProt P20272); assay: Agonist activity at rat cerebellar membrane cannabinoid CB1 receptor assessed as [35S]GTPgammaS binding relative to control; assay type: functional
In short: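 [35S]GTPγS binding in rat cerebellar membranes, test compound alone at a single concentration. Read-out is % of basal binding, mean (range), n = 2.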

Monoglyceride lipase [11] = biological target: T1, Monoglyceride lipase; assay: Reversible inhibition of human recombinant MAGL using 2-arachidonoylglycerol substrate assessed as arachidonic acid after 90 mins by HPLC analysis
Monoglyceride lipase [12] = biological target: T1, Monoglyceride lipase; assay: Reversible inhibition of human recombinant MAGL using 2-arachidonoylglycerol substrate assessed as arachidonic acid after 60 mins by HPLC analysis
Monoglyceride lipase [13] = biological target: T1, Monoglyceride lipase; assay: Reversible inhibition of human recombinant MAGL using 2-arachidonoylglycerol substrate assessed as arachidonic acid after 30 mins by HPLC analysis

Chain of Histamine H1 receptor (P31389 whole entry): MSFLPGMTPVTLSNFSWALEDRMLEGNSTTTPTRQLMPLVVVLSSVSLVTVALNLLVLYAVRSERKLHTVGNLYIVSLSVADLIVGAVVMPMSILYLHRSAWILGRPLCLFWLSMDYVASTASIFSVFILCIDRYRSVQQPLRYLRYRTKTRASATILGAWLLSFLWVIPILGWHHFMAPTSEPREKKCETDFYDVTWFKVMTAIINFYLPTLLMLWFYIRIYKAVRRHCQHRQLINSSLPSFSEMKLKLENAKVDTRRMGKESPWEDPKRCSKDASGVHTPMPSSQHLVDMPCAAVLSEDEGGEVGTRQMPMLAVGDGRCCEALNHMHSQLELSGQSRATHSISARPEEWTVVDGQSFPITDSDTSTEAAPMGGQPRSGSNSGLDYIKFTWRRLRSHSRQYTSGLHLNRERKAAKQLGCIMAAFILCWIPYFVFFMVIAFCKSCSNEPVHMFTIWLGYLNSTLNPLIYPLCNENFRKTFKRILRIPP
Chain of Cannabinoid receptor 1 (Rattus norvegicus) (P20272 whole entry): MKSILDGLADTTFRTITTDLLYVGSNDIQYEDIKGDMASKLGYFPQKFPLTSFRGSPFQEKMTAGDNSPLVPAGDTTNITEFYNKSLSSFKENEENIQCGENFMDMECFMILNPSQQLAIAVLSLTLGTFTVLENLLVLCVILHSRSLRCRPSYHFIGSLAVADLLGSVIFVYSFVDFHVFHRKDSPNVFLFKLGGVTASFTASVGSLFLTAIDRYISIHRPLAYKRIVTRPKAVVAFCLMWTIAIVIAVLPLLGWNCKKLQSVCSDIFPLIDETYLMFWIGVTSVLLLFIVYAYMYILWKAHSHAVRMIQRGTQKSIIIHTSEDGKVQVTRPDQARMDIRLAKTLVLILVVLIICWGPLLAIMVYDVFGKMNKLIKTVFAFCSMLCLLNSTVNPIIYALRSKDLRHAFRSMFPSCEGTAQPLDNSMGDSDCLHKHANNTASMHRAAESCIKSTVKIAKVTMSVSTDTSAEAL
Chain of Cannabinoid receptor 2 (Homo sapiens) (P34972 whole entry): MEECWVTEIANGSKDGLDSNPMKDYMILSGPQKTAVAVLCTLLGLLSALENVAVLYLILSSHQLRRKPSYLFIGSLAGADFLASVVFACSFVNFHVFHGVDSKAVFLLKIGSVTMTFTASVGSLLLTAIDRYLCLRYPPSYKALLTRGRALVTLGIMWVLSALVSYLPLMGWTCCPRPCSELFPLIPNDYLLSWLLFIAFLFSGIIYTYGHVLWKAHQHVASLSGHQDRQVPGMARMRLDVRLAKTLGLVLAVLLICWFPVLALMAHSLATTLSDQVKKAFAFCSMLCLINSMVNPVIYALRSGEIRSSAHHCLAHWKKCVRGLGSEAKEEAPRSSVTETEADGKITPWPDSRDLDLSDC

SMILES | IC50 (Monoglyceride lipase [1]) | inhibition [2] | inhibition [3] | further results
O=C(N1CCC(C(c2ccc3c(c2)OCO3)c2ccc3c(c2)OCO3)CC1)n1cncn1 | 0.36 nM | – | – | –
CCOC(=O)N1CCC(=C2c3ccc(Cl)cc3CCc3cccnc32)CC1 | – | 11% | inactive | –
O=C(ON1C(=O)CCC1=O)N1CCC(=C2c3ccc(Cl)cc3CCc3cccnc32)CC1 | 2570 nM | 12% | – | –
O=C(N1CCC(=C2c3ccc(Cl)cc3CCc3cccnc32)CC1)n1nnc2ccccc21 | 208 nM | 22% | – | –
O=C(N1CCC(=C2c3ccc(Cl)cc3CCc3cccnc32)CC1)n1nnc2ncccc21 | 98 nM | 30% | – | –
O=C(Oc1ccc([N+](=O)[O-])cc1)N1CCC(=C2c3ccc(Cl)cc3CCc3cccnc32)CC1 | – | 6% | 27% | –
CN(C(=O)N1CCC(=C2c3ccc(Cl)cc3CCc3cccnc32)CC1)c1ccccc1 | – | 11% | inactive | –
O=C(NC1CCCCC1)N1CCC(=C2c3ccc(Cl)cc3CCc3cccnc32)CC1 | – | 9% | inactive | –
O=C(N1CCC(=C2c3ccc(Cl)cc3CCc3cccnc32)CC1)n1ccnc1 | – | 7% | inactive | –
O=C(N1CCC(=C2c3ccccc3C=Cc3ccccc32)CC1)n1cncn1 | 47 nM | – | – | Kb (Histamine H1 receptor): 316 nM; IC50 [4]: 750 nM; IC50 [5]: 6910 nM; inhibition [6]: inactive
O=C(N1CCC(=C2c3ccc(Cl)cc3CCc3cccnc32)CC1)n1cncn1 | 46 nM | – | – | Activity [7]: 101%; IC50 (Monoglyceride lipase [8]): 209 nM; Activity [9]: 80%; Activity [10]: 90%; IC50 (Monoglyceride lipase [11]): 309 nM; Kb (Histamine H1 receptor): 155 nM; IC50 (Monoglyceride lipase [12]): 257 nM; IC50 [4]: 1780 nM; IC50 [5]: 7240 nM; inhibition [6]: inactive; IC50 (Monoglyceride lipase [13]): 224 nM
O=C(OC(C(F)(F)F)C(F)(F)F)N1CCC(=C2c3ccc(Cl)cc3CCc3cccnc32)CC1 | 645 nM | 15% | – | –
O=[N+]([O-])c1ccc(SC(=S)N2CCC(=C3c4ccc(Cl)cc4CCc4cccnc43)CC2)c([N+](=O)[O-])c1 | – | 12% | 14% | –
CN(C(=O)N1CCC(=C2c3ccc(Cl)cc3CCc3cccnc32)CC1)C1CCCCC1 | – | inactive | inactive | –
O=C(Oc1ccc([N+](=O)[O-])cc1[N+](=O)[O-])N1CCC(=C2c3ccc(Cl)cc3CCc3cccnc32)CC1 | – | 14% | inactive | –
